Compound activity: PubChem BioAssay, Broad Institute
DENV2 CPE rescue: inhibitors of DENV2 cytopathic effect, primary screen, cell-based, plate reader, single concentration; DENV2-infected cells, cytopathic effect rescue; CPE inhibition, % at 9.99 µM; hit rate 1.7% among 350,000; in the data active means CPE inhibition above about 20%, passing the limit was not always enough; inconclusive means no clear call, values can overlap the other calls; tested in BHK-21 cells;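 further: 0% = median of neutral control wells and 100% = median of positive control wells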
SIRT5 inh: SIRT5 desuccinylase inhibitors, primary screen, biochemical, fluorescence imaging, single point, set 5. AID 652115, 2013. hit rate 1.1% among 330,000. inhibition, % at 15 µM. Purified SirT5, succinyl-peptide AMC, trypsin-coupled fluorescence; in the data active means inhibition above about 15%; inconclusive means no clear call, values can overlap the other calls
Target sequence (Q9NXA8 whole entry, looked up): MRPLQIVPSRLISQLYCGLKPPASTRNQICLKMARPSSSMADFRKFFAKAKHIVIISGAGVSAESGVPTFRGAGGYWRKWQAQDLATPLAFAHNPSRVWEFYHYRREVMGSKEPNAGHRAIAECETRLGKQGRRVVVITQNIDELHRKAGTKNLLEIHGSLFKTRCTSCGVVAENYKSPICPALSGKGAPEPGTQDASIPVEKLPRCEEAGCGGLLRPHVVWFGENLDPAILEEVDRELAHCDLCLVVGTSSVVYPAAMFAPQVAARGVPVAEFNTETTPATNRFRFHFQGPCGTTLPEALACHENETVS
ARNT TACC3 PPI: disruptors of ARNT/TACC3 protein interaction, primary screen, biochemical, AlphaScreen, single concentration. Transforming acidic coiled-coil-containing protein 3 (Homo sapiens), Q9Y6A5. AlphaScreen His-ARNT PAS-B/GST-TACC3 binding, luminescence; TACC3 fragment carries E629A point mutation. inhibition, % at 9.99 µM. hit rate 0.66% among 390,000. AID 623870, 2012;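 active means mean inhibition of replicates at least 50% and at least half of replicates each reaching 50%; inconclusive means half or more replicates reach 50% but mean below 50%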;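 further: 0% = complete ARNT plus TACC3 wells and 100% = ARNT alone without TACC3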
FN deposit inh: inhibitors of fibronectin matrix deposition, primary screen, AH1F cells, Alexa488-fibronectin fluorescence, plate reader; inhibition, % at 12.6 µM; AH1F fibroblasts, overnight; hit rate 0.086% among 350,000;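 active means mean inhibition across replicates of 30% or more, regardless of how many single replicates reach that level; inconclusive means mean under 30% yet at least half of replicates reach 30%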;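 further: positive control wells lacked labelled fibronectin entirely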
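Schedule: 1 h cell adhesion before compound, then overnight fibronectin incubation; test system: AH1F fibroblast monolayer depositing Alexa488-labelled fibronectin into matrix; quantity: 10000 AH1F cells per well; probe or stimulus: fluorescent fibronectin at 24 nM final; signal: fluorescence, ex 485 nm, em 525 nm; evaluation: percent inhibition as loss of matrix-bound fibronectin fluorescence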
Xi reactivation: activators of inactive X chromosome reactivation, primary screen, imaging, XiGFP fibroblasts, GFP high-content imaging, set 2. hit rate 0.055% among 360,000. activation, % at 7.58 µM. XiGFP mouse fibroblasts, % GFP-positive cells imaging, 3 d; cells co-treated with 5-aza-dC sensitizer; scaled so ellipticine positive control = 100%;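 active means mean normalized replicate activation at least 10% and every replicate at or above 10%; inconclusive means only one of the two criteria met; inactive means mean below 10% and not all replicates reach 10%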;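 further: 0% = median of on-plate neutral control wells and 100% = ellipticine 6 µM median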
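Material: XiGFP fibroblasts, SV40-immortalized; Buffer or medium: DMEM containing 5-aza-dC; Compound dosing: single point; Times: 3 days compound exposure.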
FGF22 binding: binders of human FGF22 protein, primary screen, FGF22 synaptogenesis inhibitor project, biophysical, thermal shift, single point | Fibroblast growth factor 22 (Homo sapiens), Q9HCT0 | recombinant FGF22 thermal shift, SYPRO orange fluorescence; percent of sucrose octasulfate shift, DMSO zero | activity (Tm shift, normalised), % at 9.99 µM | hit rate 1.5% among 340,000 | AID 651658, 2012;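 active means mean Tm shift, scaled 0 neutral to 100 positive control, at about 1.3% or above, every replicate too, limit read from the data; inconclusive means no clear call, values can overlap the other calls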
Target sequence (Q9HCT0 whole entry, looked up): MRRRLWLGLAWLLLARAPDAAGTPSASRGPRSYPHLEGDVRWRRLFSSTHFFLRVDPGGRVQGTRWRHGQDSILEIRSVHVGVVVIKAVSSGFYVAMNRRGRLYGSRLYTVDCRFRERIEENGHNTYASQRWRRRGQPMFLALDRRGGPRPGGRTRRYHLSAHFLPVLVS
The depositor's hits bear a star; ? = inconclusive; / = no result shown; ! = not confirmed by another sample. Hits are enriched below; roughly 3.8% of the tested compounds scored in any of these assays.

SMILES	DENV2 CPE rescue	SIRT5 inh	ARNT TACC3 PPI	FN deposit inh	Xi reactivation	FGF22 binding
COc1n[nH]c(C(=O)Nc2nc3ccccc3s2)c1[N+](=O)[O-]	1.6	0.6	3.2	-9.5	0.0	44.0*
CCOC(=O)c1cc(-c2ccccc2)nn1CC1CC(c2cccnc2)=NO1 (configuration not stated)	?	/	-0.8	2.2	-0.3	0.0
C[C@@H]1CN([C@H](C)CO)C(=O)Cc2cc(NC(=O)C3CC3)ccc2O[C@@H]1CN(C)Cc1ccc(Oc2ccccc2)cc1	-0.5	0.8	0.3	/	0.0	-0.3
Cc1noc(C)c1NC(=O)Nc1cccc2c1O[C@H](CN(C)C)[C@@H](C)CN([C@@H](C)CO)C2=O	?	0.4	-0.9	/	0.5	0.0
CC(C)C(=O)NC(c1cccs1)c1cc([N+](=O)[O-])c2cccnc2c1O (configuration not stated)	/	/	59.8*	/	/	/
CC(=O)N(C[C@H]1N[C@H](CO)[C@H]1c1ccc(-c2ccc(F)cc2)cc1)C(C)C	63.8*	-1.3	1.5	-2.3	0.3	-0.1
CCc1nnc(NC(=O)CCC(=O)Nc2ccc(Cl)cc2)s1	-4.6	-3.4	-4.8	2.7	0.0	43.2*
COc1cc(CC(NC(C)=O)C(=O)NC2CCN(C(=O)Nc3ccccc3Cl)CC2)cc(OC)c1 (configuration not stated)	-3.0	5.7	/	-2.5	0.1	0.3
COc1ccc(N(CC(=O)NCCSc2ccccn2)S(C)(=O)=O)cc1	/	-3.9	-4.1	/	/	/
CN1c2ccc(-c3ccccc3F)cc2[C@@H]2[C@@H](CCN2S(=O)(=O)c2ccc(F)cc2)[C@H]1CO	19.9	5.3	3.6	4.6	-0.1	0.4
O=C(Nc1ccc(Cl)cc1F)C1CC1c1ccccc1 (configuration not stated)	-1.4	-8.7	-3.2	-6.5	0.3	0.1
O=C(O)CC(NC(=O)C12CC3CC(CC(C3)C1)C2)c1ccc(F)cc1 (configuration not stated)	1.7	-0.6	-4.7	-0.3	-0.1	0.2
COc1cc(C(=O)O/N=C2\C=CC(=O)C=C2C)cc(OC)c1OC	-5.3	-0.4	/	7.9	0.4	43.2*
CO[C@@H]1CN(C)C(=O)c2cc(NS(C)(=O)=O)ccc2OC[C@@H](C)N(C(=O)CN(C)C)C[C@@H]1C	20.6*	-2.9	-1.6	-0.1	0.2	-0.2
O=C(O)CCCN1C(=O)/C(=C/C=C/c2ccco2)SC1=S	8.2	32.4*	2.6	5.8	-0.2	0.1
C/C=C/c1ccc(C2[C@@H]3CN(C(=O)Nc4ccc5c(c4)OCO5)C[C@H]2N3)cc1 (some centres not stated)	27.2*!	/	/	-4.9	0.2	-0.5
CCN(CC)CCNC(=O)c1ccc(NC(=O)Cc2ccccc2F)cc1	-0.2	-0.8	-4.0	17.7	-0.3	-0.3
O=c1[nH][nH]c2c(N=Cc3ccccc3O)ccc(F)c12	/	29.4*	69.0*	/	/	/
CCNC(=O)[C@@H]1[C@@H](CO)[C@@H]2Cn3c(ccc(-c4ccc(F)cc4)c3=O)[C@@H]2N1C	12.7	0.1	/	/	0.4	/
CCS(=O)(=O)N[C@@H]1CC[C@@H](CC(=O)Nc2ccc(-c3ccccc3)cc2)O[C@@H]1CO	2.5	0.7	21.8	0.6	0.3	0.9
Cc1cc(C)n(S(=O)(=O)c2ccc(F)cc2)n1	-5.0	1.4	-7.1	-6.1	0.0	-0.1
CC(=O)N1CC[C@@H]2[C@H]1c1cc(-c3cccc(F)c3)ccc1N[C@@H]2CO	3.3	0.9	-6.6	-11.2	0.1	0.1
Fc1ccccc1-c1cc2ccccc2cn1	/	-4.7	0.0	-13.4	0.1	44.1*
CC(C)C[C@@H]1COCc2cn(nn2)CC[C@H](Cc2cccc(Cl)c2)C(=O)N1	/	/	/	-0.3	0.2	/
CCOC(=O)c1csc(NC(=O)c2ccc(OCC)cc2)n1	-1.8	-3.3	-2.8	-4.2	0.0	43.1*
SMILES	DENV2 CPE rescue	SIRT5 inh	ARNT TACC3 PPI	FN deposit inh	Xi reactivation	FGF22 binding
COc1ccc(NC(=S)NNC(=O)CNc2ccc(Cl)cc2)cc1	-1.3	0.0	/	/	0.3	1.4*
C[C@H](CO)N1C[C@H](C)[C@@H](CN(C)CC2CCCCC2)Oc2ccc(NC(=O)CCC(F)(F)F)cc2C1=O	5.6	-16.1	7.2	-24.0	-0.9	0.2
O=C(NCC1CC1)[C@@H]1[C@@H](CO)[C@@H]2Cn3c(ccc(-c4cccnc4)c3=O)[C@H]1N2C(=O)C1CCCCC1	-5.2	-36.6	-9.5	/	0.1	0.1
CC(C)CC1NC(=O)N(CC(=O)Nc2ccccc2-c2ccccc2)C1=O (configuration not stated)	-2.6	7.3	-7.2	/	-0.1	0.1
CC(=O)Nc1ccc(S(=O)(=O)Nc2ccc(-n3cnnn3)cc2)cc1	16.6	23.3*	-1.6	-5.7	0.1	0.2
COc1ccc(/C=N/Nc2nnc(C)n2N)cc1OC(C)=O	16.0	4.0	0.6	12.6	0.0	-0.2
CCN(C[C@@H]1[C@@H](c2ccccc2)[C@H](CO)N1C(=O)C1CC1)C(=O)NC1CCCC1	-15.3	32.0*	-8.3	/	0.0	0.0
C[C@H]1CCCCO[C@H](CN(C)C)[C@@H](C)CN([C@@H](C)CO)C(=O)c2cc(NC(=O)Cc3ccccc3)ccc2O1	1.5	2.9	-10.4	/	0.1	-0.1
CN1CCN(C(=O)C2CCN(c3ncc(C(F)(F)F)cc3Cl)CC2)CC1	-1.4	37.4*	-4.0	-1.1	0.0	0.3
N/C(=N\OC(=O)Nc1ccccc1)c1ncc([N+](=O)[O-])s1	33.2*	/	-1.1	-8.8	0.0	1.0
O=C(CCN1C(=O)/C(=C/c2ccc3c(c2)OCO3)SC1=S)NNC(=O)c1cccnc1	46.7*	-1.1	13.0	-18.4	0.0	0.3
COc1cccc(-c2ccc3c(c2)O[C@H](CN(C)C(=O)c2ccccc2F)[C@@H](C)CN([C@H](C)CO)S3(=O)=O)c1	9.6	2.5	-4.6	/	0.1	0.4
